Assays:
SK-MEL-2 = experiment: Cytotoxicity against human SK-MEL-2 cells after 48 hrs by SRB assay; type: functional, cell-based; details: SK-MEL-2, 48 h
In short: (§1)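 Human tumor lines from ATCC, maintained at Korea Research Institute of Chemical Technology; cytotoxicity determined by sulforhodamine B (SRB) method, reported as IC50.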

C6 = experiment: Induction of nerve growth factor secretion in rat C6 cells at 20 uM after 24 hrs by ELISA relative to control; type: functional
In short: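 C6 glioma cells (Korean Cell Line Bank) seeded 1 × 10^5 cells/well; after 24 h switched to serum-free DMEM with 20 μM compound for 24 h. NGF in conditioned medium quantified by ELISA, given as % of untreated control (100%). 6-Shogaol positive control; mean ± SD of three independent experiments.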

[1] = Cytotoxicity against rat C6 cells assessed as cell viability at 20 uM by MTT assay relative to control; type: cell-based; details: read-out: Activity
In short: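 C6 glioma cells seeded 1 × 10^5 cells/well, treated 24 h later in serum-free DMEM with 20 μM compound for 24 h; viability by MTT assay, expressed as % of untreated control. Mean ± SD of three independent experiments.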

BV-2 = experiment: Antineuroinflammatory activity in mouse BV2 cells assessed as inhibition of LPS-induced nitric oxide production after 24 hrs by Griess assay; type: functional, cell-based; details: BV-2, 24 h
In short: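 BV2 microglia seeded at 4 × 10^4 cells/well, exposed with or without graded compound concentrations, stimulated with LPS 100 ng/mL for 24 h. Nitrite in medium measured by mixing supernatant 1:1 with Griess reagent (0.1% N-1-naphthylethylenediamine, 1% sulfanilamide, 5% phosphoric acid), absorbance read at 570 nm after 10 min against sodium nitrite standard curve. NG-monomethyl-L-arginine positive control.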

SK-OV-3 = experiment: Cytotoxicity against human SKOV3 cells after 48 hrs by SRB assay; type: functional, cell-based; details: SK-OV-3, 48 h; in short: as §1
A549 = experiment: Cytotoxicity against human A549 cells after 48 hrs by SRB assay; type: functional, cell-based; details: A549, 48 h; in short: as §1
BT-549 = experiment: Cytotoxicity against human BT549 cells after 48 hrs by SRB assay; type: functional, cell-based; details: BT-549, 48 h; in short: as §1

| SMILES | IC50 (SK-MEL-2) [µM] | Activity (C6) [%] | viability at 20 µM [1] [%] | IC50 (BV-2) [µM] | IC50 (SK-OV-3) [µM] | IC50 (A549) [µM] | IC50 (BT-549) [µM] |
| --- | --- | --- | --- | --- | --- | --- | --- |
| COc1cc(C[C@@H]2C(=O)OC[C@H]2[C@@H](O)c2ccc(O[C@@H]3O[C@H](CO)[C@@H](O)[C@H](O)[C@H]3O)c(OC)c2)ccc1O | > 10 | 103.3 | 98.2 | > 50 | > 10 | > 10 | > 10 |
| COc1cc(C[C@@H]2C(=O)OC[C@H]2[C@@H](O)c2cc(OC)c(O[C@@H]3O[C@H](CO)[C@@H](O)[C@H](O)[C@H]3O)c(OC)c2)ccc1O | > 10 | 99.4 | 102 | > 50 | > 10 | > 10 | > 10 |
| O=C(O)c1ccccc1 [BENZOIC ACID] | > 10 | 114.5 | 96.4 | > 50 | > 10 | > 10 | > 10 |
| COc1cc([C@H](O)[C@@H]2COC(=O)[C@H]2Cc2ccc(O[C@@H]3O[C@H](CO)[C@@H](O)[C@H](O)[C@H]3O)c(OC)c2)ccc1O | > 10 | 104.3 | 102 | > 50 | > 10 | > 10 | > 10 |
| COc1cc(C[C@@H]2C(=O)OC[C@H]2[C@@H](O[C@@H]2O[C@H](CO)[C@@H](O)[C@H](O)[C@H]2O)c2ccc(O)c(OC)c2)ccc1O | > 10 | 150.7 | 100 | > 50 | > 10 | > 10 | > 10 |
| COc1cc(C(=O)O)cc(OC)c1O [SYRINGIC ACID] | > 10 | 125.5 | 95.9 | > 50 | > 10 | > 10 | > 10 |
| COc1cc(C[C@H]2C(=O)OC[C@@H]2C(=O)c2ccc(O[C@@H]3O[C@H](CO)[C@@H](O)[C@H](O)[C@H]3O)c(OC)c2)ccc1O | > 10 | 122.1 | 101 | > 50 | > 10 | > 10 | > 10 |
| CCCCC/C=C/C(=O)CCc1ccc(O)c(OC)c1 [SHOGAOL] | – | 165.7 | 115 | – | – | – | – |
| CNC(=N)NCCC[C@H](N)C(=O)O [TILARGININE] | – | – | – | 17.6 | – | – | – |
| O=C(O)/C=C/c1ccc(O)cc1 [COUMARIC ACID] | > 10 | 129.2 | 198 | > 50 | > 10 | > 10 | 10 |
| COc1cc(/C=C/C(=O)O)ccc1O [FERULATE] | > 10 | 110.7 | 95 | > 50 | > 10 | > 10 | > 10 |
